In EPA's CvTdb concentration-time database:

How the values were obtained:
rat [1] = experiment: concentration in blood after dosing; negative times count back from the end of exposure; details: inhalation
human = experiment: concentration in blood after dosing; negative times count back from the end of exposure; details: dosed: ethylbenzene, 33 ppm, inhalation, duration: 7 hr
Outline: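 A PubMed search, classifier screening and manual review identified published in vivo toxicokinetic studies, which together with two structured collections supplied concentration-versus-time and amount-versus-time points. Points were mostly digitised from plot screenshots with WebPlotDigitizer, otherwise copied from tables. Dose, route, subject details and medium were hand-curated from each paper, and sampling and analytical methods are those of the sources, often unreported.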

rat [2] = experiment: concentration in blood after dosing
rat [3] = experiment: concentration in blood after dosing; details: dosed: m-xylene, 5000 ppm, dermal, duration: 4 hr, male, F344
rat [4] = experiment: concentration in blood after dosing; details: dosed: m-xylene, 5000 ppm, dermal, duration: 4 hr, male, F344; remark: listed apart in the source
rat [5] = experiment: concentration in blood after dosing; details: dosed: m-xylene, 5000 ppm, dermal, duration: 4 hr, male, F344; remark: listed apart in the source
rat [6] = experiment: concentration in blood after dosing; details: dosed: m-xylene, 5000 ppm, dermal, duration: 4 hr, male, F344; remark: listed apart in the source
rat [7] = experiment: concentration in blood after dosing; details: dosed: m-xylene, 5000 ppm, dermal, duration: 4 hr, male, F344; remark: listed apart in the source
Rat [8] = experiment: concentration in plasma after dosing; details: 72 h, 300 ug/mL, oral, Female, F344
Rat [9] = experiment: concentration in adipose after dosing; details: 144 h; dosed: Tamoxifen citrate; 300 ug/mL; oral; Female; F344
Rat [10] = experiment: concentration in adipose after dosing; details: 144 h; dosed: Tamoxifen citrate; 300 ug/mL; oral; Female; F344; remark: listed apart in the source
Rat [11] = experiment: concentration in adipose after dosing; details: 72 h; dosed: Tamoxifen citrate; 100 ug/mL; oral; Female; F344
Rat [12] = experiment: concentration in adipose after dosing; details: 144 h; dosed: Tamoxifen citrate; 300 ug/mL; oral; Female; F344; remark: listed apart in the source
Rat [13] = experiment: concentration in adipose after dosing; details: oral, Female, F344
Rat [14] = experiment: concentration in adipose after dosing; details: 144 h; dosed: Tamoxifen; 300 ug/mL; oral; Female; F344
Rat [15] = experiment: concentration in adipose after dosing; details: 144 h; dosed: Tamoxifen citrate; 100 ug/mL; oral; Female; F344
Rat [16] = experiment: concentration in adipose after dosing; details: 144 h; dosed: Tamoxifen; 300 ug/mL; oral; Female; F344; remark: listed apart in the source
Rat [17] = experiment: concentration in adipose after dosing; details: 144 h; dosed: Tamoxifen citrate; 100 ug/mL; oral; Female; F344; remark: listed apart in the source
Rat [18] = experiment: concentration in adipose after dosing; details: 144 h; dosed: Tamoxifen; 300 ug/mL; oral; Female; F344; remark: listed apart in the source

ClC(Cl)(Cl)Cl [carbon tetrachloride]
concentration in blood [ng/mL], rat [1], dosed: carbon tetrachloride, duration: 120 min
Details	100 ppm	1000 ppm
0.1277 h	401	4510
0.2902 h	401	–
0.305 h	–	4270
0.4232 h	340	–
0.4675 h	–	4510
0.6891 h	240	–
0.7039 h	–	4750
0.9551 h	240	–
0.9698 h	–	3670
1.457 h	240	–
1.472 h	–	2640
1.96 h	–	2860
1.975 h	140	–
2.462 h	140	1020
2.965 h	140	1060
3.954 h	40.1	–
3.969 h	–	761
4.944 h	40.1	–
4.974 h	–	701
5.979 h	20	–
5.993 h	–	441
7.013 h	–	220
7.988 h	–	220
8.993 h	–	240
9.983 h	–	160
194 s	–	6310
247 s	501	5190

rat [1], dosed: carbon tetrachloride, duration: 120 min, during exposure
Details	concentration in blood [ng/mL]
-179 s, 1000 ppm	11200
-125 s, 100 ppm	681
-1.941 h, 1000 ppm	5690
-1.867 h, 1000 ppm	7110
-1.852 h, 100 ppm	441
-1.793 h, 100 ppm	601
-1.69 h, 100 ppm	741
-1.675 h, 1000 ppm	7550
-1.527 h, 100 ppm	481
-1.498 h, 1000 ppm	6170
-1.276 h, 1000 ppm	7510
-1.261 h, 100 ppm	421
-1.054 h, 1000 ppm	6930
-1.025 h, 100 ppm	561
-0.8032 h, 100 ppm	601
-0.7884 h, 1000 ppm	7730
-0.5668 h, 1000 ppm	8190
-0.5372 h, 100 ppm	461
-0.3008 h, 100 ppm	881
-0.2861 h, 1000 ppm	10000

ClC(Cl)Cl [chloroform]
rat [1], dosed: chloroform, 100 ppm, duration: 360 min
Details	concentration in blood [µg/g]
0.4971 h	0.55
2.006 h	0.151

rat [1], dosed: chloroform, 100 ppm, duration: 360 min, during exposure
Details	concentration in blood [µg/g]
-31 s	1.02
-5.747 h	0.18
-5.503 h	1.05
-4.997 h	1.05
-3 h	1.25

CCc1ccccc1 [ethylbenzene]
human
Details	concentration in blood [ng/mL]
0.4921 h	254
0.9902 h	197

human, during exposure
Details	concentration in blood [ng/mL]
-1.491 h	518
-0.514 h	497

rat [2], dosed: ethylbenzene, 50 ppm, inhalation, duration: 4 hr
Details	concentration in blood [ng/mL]
0.4948 h	531
0.9897 h	315
1.498 h	193
1.993 h	146
272 s	821

O=C[O-] [formate]
rat [2], dosed: methanol, 100 mg/kg, iv, male, CDF(F344)/CrlBR
Details	concentration in blood [ng/mL]
0.1321 h	3240
0.4419 h	3230
0.9757 h	3130
1.457 h	3580
1.923 h	2560
2.94 h	2070
4.456 h	1030
5.99 h	73.9
7.984 h	1330
119 s	740

Cc1cccc(C)c1 [m-xylene]
concentration in blood [ng/mL]
Details	rat [3]	rat [4]	rat [5]	rat [6]	rat [7]
0.5 h	2860	5380	154	3960	6020
1 h	2950	9470	5860	3790	7020
2 h	8160	12100	3840	25600	3450
3 h	8020	15900	3760	5950	9500
4 h	9030	16700	5030	9940	11400

rat [2], dosed: m-xylene, 5000 ppm, dermal, duration: 4 hr, male, F344
Details	concentration in blood [ng/mL]
0.5 h	154
1 h	4110
2 h	4350
3 h	8850
4 h	10500

c1cc2ccc3cccc4ccc(c1)c2c34 [total 14C-pyrene]
rat [1], dosed: pyrene, male, Wistar, radiolabel
Details	concentration in blood [ng/mL]
0.2501 h, 200 mg/m^3, duration: 95 min	1940
0.253 h, 500 mg/m^3, duration: 95 min	16900
0.263 h, 800 mg/m^3, duration: 95 min	41000
0.5176 h, 500 mg/m^3, duration: 95 min	14700
0.5339 h, 800 mg/m^3, duration: 95 min	41000
0.8638 h, 800 mg/m^3, duration: 95 min	43500
0.87 h, 500 mg/m^3, duration: 95 min	12400
0.875 h, 200 mg/m^3, duration: 95 min	1190
1.216 h, 500 mg/m^3, duration: 95 min	9070
1.222 h, 800 mg/m^3, duration: 95 min	42700
1.227 h, 200 mg/m^3, duration: 95 min	1020
1.722 h, 500 mg/m^3, duration: 95 min	6760
1.724 h, 800 mg/m^3, duration: 95 min	34600
1.733 h, 200 mg/m^3, duration: 95 min	990
2.225 h, 500 mg/m^3, duration: 95 min	5300
2.235 h, 800 mg/m^3, duration: 95 min	30300
2.245 h, 200 mg/m^3, duration: 95 min	837
2.901 h, 200 mg/m^3, duration: 95 min	773
2.91 h, 800 mg/m^3, duration: 95 min	24100
2.926 h, 500 mg/m^3, duration: 95 min	4130
3.568 h, 800 mg/m^3, duration: 95 min	21000
3.582 h, 200 mg/m^3, duration: 95 min	714
3.588 h, 500 mg/m^3, duration: 95 min	3380
4.567 h, 800 mg/m^3, duration: 95 min	15500
4.569 h, 200 mg/m^3, duration: 95 min	695
4.577 h, 500 mg/m^3, duration: 95 min	3050
6.023 h, 800 mg/m^3, duration: 95 min	11100
6.027 h, 500 mg/m^3, duration: 95 min	2510
7.481 h, 800 mg/m^3, duration: 95 min	9810
32 min, 200 mg/m^3, duration: 95 min	1460
34 s, 500 mg/m^3, duration: 95 min	15900
79 s, 200 mg/m^3, duration: 95 min	2240

rat [1], dosed: pyrene, male, Wistar, radiolabel, during exposure
Details	concentration in blood [ng/mL]
-28 s, 800 mg/m^3, duration: 95 min	40700
-1.353 h, 200 mg/m^3, duration: 95 min	659
-1.349 h, 500 mg/m^3, duration: 95 min	2480
-1.122 h, 500 mg/m^3, duration: 95 min	6670
-1.119 h, 800 mg/m^3, duration: 95 min	8210
-1.09 h, 200 mg/m^3, duration: 95 min	1400
-0.7764 h, 800 mg/m^3, duration: 95 min	19900
-0.7622 h, 200 mg/m^3, duration: 95 min	2040
-0.7591 h, 500 mg/m^3, duration: 95 min	10200
-0.4362 h, 800 mg/m^3, duration: 95 min	29200
-0.434 h, 200 mg/m^3, duration: 95 min	2250
-0.4242 h, 500 mg/m^3, duration: 95 min	12700

CC/C(=C(/c1ccc(O)cc1)c1ccc(OCCN(C)C)cc1)c1ccccc1 [trans-4-Hydroxytamoxifen]
Rat [8]
Details	concentration in plasma [ng/mL]
dosed: Tamoxifen	1.87
dosed: Tamoxifen citrate	1.87

Details	concentration in adipose [ng/g]
Rat [9]	10.3
Rat [10]	9.08
Rat [11]	5.3
Rat [12]	5.1
Rat [14]	9.08
Rat [15]	6.12
Rat [16]	5.1
Rat [17]	5.04
Rat [18]	10.3

concentration in adipose [ng/g], Rat [13]
Details	72 h	144 h
dosed: Tamoxifen citrate, 100 ug/mL	8.8	4.35
dosed: Tamoxifen citrate, 300 ug/mL	–	2.96
dosed: Tamoxifen, 300 ug/mL	–	2.96
